Experimental data collected from several papers.
Protocols differ between the studies behind these lines.
Target: Serine/threonine-protein kinase WNK3 (WNK3, Homo sapiens, UniProt Q9BYP7)

SMILES | test | setting | endpoint | value
N#CCCc1ccc2c(c1)-c1[nH]c3ccc([N+](=O)[O-])cc3c1CC(=O)N2 | cell-free assay | 0.5 µM | remaining signal | 96.5%
Cc1sc(C(=O)NC2COC2)cc1-n1cc(NC(=O)Nc2c(F)cccc2Cl)cn1 | enzyme activity, inhibitor | 10 µM | remaining activity | 102%
Cc1ccc(Nc2nccc(N(C)c3ccc4c(C)n(C)nc4c3)n2)cc1S(N)(=O)=O | enzyme activity, inhibitor | 10 µM | inhibition | 33%
O=c1nc(-c2ccccn2)sc2ccccc12 | binding, competition with immobilised ligand | 1 µM | remaining binding | 100%
CC(C)(C)c1nc(-c2cccc(NS(=O)(=O)c3c(F)cccc3F)c2F)c(-c2ccnc(N)n2)s1 | enzyme activity, inhibitor, radiometric | 1 µM | remaining activity | 89%
Nc1ncnc2occ(-c3ccc(NC(=O)Nc4cc(C(F)(F)F)ccc4F)cc3)c12 | cell-free assay, inhibitor | 20 µM | remaining signal | 58%
O=C(NCCCC1CCCCC1)c1ccc(CNC(=O)c2cnn(-c3ccccc3)c2C(F)(F)F)cc1 | cell-free assay, competition with immobilised ligand | 0.1 µM | remaining binding | 100%
Cc1ccc(NC(=O)c2ccc(C)c(C(F)(F)F)c2)cc1C#Cc1nn(C2CCC(O)CC2)c2ncnc(N)c12 (centres unmarked) | cell-free assay | 10 µM | remaining signal | 39%
CNC(=O)c1cc(Oc2ccc(NC(=O)Nc3ccc(Cl)c(C(F)(F)F)c3)cc2)ccn1 | enzyme activity, inhibitor | 10 µM | inhibition | -4%
CCCOc1ccc([C@H]2[C@H](C(=O)O)[C@@H](c3ccc4c(c3)OCO4)CN2CC(=O)Nc2c(CC)cccc2CC)cc1 | cell-free assay, competition with immobilised ligand | 1 µM | remaining binding | 90%
Cc1cc(NC(=O)c2cccc3cc(-c4cccc5[nH]nc(N)c45)ccc23)ccc1F | enzyme activity, inhibitor | 0.1 µM | activity vs control | 93%
O=C1NC(=O)c2cc(Nc3ccc(F)cc3)c(Nc3ccc(F)cc3)cc21 | cell-free assay | 0.5 µM | remaining signal | 92.7%
CCN(CC)CCNC(=O)c1c(C)[nH]c(/C=C2\C(=O)Nc3ccc(F)cc32)c1C | enzyme activity, inhibitor | 10 µM | inhibition | 7%
CNCc1ccccc1-c1csc([C@@H](C)Nc2nc(C)nc3cc(OC)c(OC)cc23)c1 | cell-free assay, competition with immobilised ligand | 1 µM | remaining binding | 100%
O=C(Nc1cnn(-c2csc(C(=O)NC3COC3)c2)c1)Nc1ccccc1Cl | enzyme activity, inhibitor | 5 µM | remaining activity | 99.5%
CC(C)(O)c1cncc(-c2nc3ccc(F)cc3n2C2CC2)c1 | cell-free assay, competition with immobilised ligand | 1 µM | remaining binding | 100%
COc1cc(Cl)c(C(=O)N[C@@H](CN[C@H]2CC[C@@H](N)CC2)Cc2ccc(C#N)cc2)cc1-c1ccc(CN[C@H](C)c2ccc(C)cc2)o1 | enzyme activity, inhibitor | 1 µM | remaining activity | 99%
